10 molecules from ChEMBL document CHEMBL1139946, “1-Aryl-4,6-dihydropyrazolo[4,3-d][1]benzazepin-5(1H)-ones: a new class of antiproliferative agents with selectivity for human leukemia and breast cancer cell lines” (Eur J Med Chem, 2007) can be followed below.

Some results are limits rather than exact numbers.

Assay [1] deals with MCF7. In words: Antiproliferative activity against human MCF7 cells at 100 uM after 48 hrs relative to control. It counts as functional. As to conditions: MCF7, 48 h. The gist of the method: (§1)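 NCI three-cell-line prescreen (MCF7 breast, NCI-H460 non-small cell lung, SF-268 CNS). Cells inoculated and preincubated in microtiter plates, then exposed to test agent at 10^-4 M for 48 h. Alamar blue end-point read-out. Growth of treated cells expressed as percent of untreated control cells.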

For assay [2], the system named is NCI-H460. The assay is described as follows: Antiproliferative activity against human NCI-H460 cells at 100 uM after 48 hrs relative to control. It is filed as functional. As to conditions: NCI-H460, 48 h. The gist of the method:
as §1

The target in assay [3] is T1, Ephrin type-B receptor 4 (Homo sapiens) (UniProt P54760).
T1 sequence (whole entry): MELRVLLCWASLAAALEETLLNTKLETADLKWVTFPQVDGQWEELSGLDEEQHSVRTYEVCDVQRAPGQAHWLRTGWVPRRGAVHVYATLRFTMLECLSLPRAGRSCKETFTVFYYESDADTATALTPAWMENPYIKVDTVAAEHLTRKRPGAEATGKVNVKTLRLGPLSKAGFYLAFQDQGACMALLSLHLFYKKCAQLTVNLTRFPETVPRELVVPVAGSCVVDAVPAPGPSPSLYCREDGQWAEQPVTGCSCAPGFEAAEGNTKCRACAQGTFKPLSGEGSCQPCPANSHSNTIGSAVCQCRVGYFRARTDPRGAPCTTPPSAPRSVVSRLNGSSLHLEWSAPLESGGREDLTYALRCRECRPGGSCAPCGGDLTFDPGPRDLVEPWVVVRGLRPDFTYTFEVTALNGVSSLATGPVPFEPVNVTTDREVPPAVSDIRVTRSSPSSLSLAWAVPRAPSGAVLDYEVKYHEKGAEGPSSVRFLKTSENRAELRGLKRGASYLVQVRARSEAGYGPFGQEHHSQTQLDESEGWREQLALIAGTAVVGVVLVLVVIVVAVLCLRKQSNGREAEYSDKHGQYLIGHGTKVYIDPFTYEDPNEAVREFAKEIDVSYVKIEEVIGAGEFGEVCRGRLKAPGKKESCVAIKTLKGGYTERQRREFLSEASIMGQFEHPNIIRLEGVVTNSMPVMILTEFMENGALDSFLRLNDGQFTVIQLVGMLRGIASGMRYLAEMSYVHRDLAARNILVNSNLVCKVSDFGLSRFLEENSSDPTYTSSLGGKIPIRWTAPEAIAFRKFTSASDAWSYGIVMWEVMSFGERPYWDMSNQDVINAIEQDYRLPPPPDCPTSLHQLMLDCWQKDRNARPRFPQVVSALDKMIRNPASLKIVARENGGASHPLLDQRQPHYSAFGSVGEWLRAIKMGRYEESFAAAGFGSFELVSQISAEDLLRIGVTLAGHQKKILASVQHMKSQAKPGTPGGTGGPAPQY
In words: Inhibition of EphB4 at 10 uM.

The target of assay [4] is Focal adhesion kinase 1 (Homo sapiens) (UniProt Q05397). In words: Inhibition of FAK at 10 uM.
In assay [5] the target is Proto-oncogene tyrosine-protein kinase Src (Homo sapiens) (UniProt P12931). In words: Inhibition of SRC at 10 uM.
Proto-oncogene tyrosine-protein kinase Src (Homo sapiens), sequence (P12931 2-536 limits assumed): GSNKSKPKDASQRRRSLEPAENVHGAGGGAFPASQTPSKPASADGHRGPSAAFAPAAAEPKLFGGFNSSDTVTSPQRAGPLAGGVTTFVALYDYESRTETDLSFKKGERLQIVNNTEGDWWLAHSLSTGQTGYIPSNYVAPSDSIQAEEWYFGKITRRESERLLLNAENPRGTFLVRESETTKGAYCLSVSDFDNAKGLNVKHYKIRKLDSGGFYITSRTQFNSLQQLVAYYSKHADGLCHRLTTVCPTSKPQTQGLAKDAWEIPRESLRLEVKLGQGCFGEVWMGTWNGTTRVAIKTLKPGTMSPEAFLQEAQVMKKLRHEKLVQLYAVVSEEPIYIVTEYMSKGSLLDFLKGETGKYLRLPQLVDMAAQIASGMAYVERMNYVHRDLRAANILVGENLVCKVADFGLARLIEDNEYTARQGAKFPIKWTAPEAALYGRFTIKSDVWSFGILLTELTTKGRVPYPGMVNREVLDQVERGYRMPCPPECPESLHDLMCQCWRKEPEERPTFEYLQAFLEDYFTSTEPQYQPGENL
Assay [6] concerns the target Hepatocyte growth factor receptor (Homo sapiens) (UniProt P08581). In words: Inhibition of MET at 10 uM.
The target in assay [7] is Vascular endothelial growth factor receptor 2 (Homo sapiens) (UniProt P35968). The assay is described as follows: Inhibition of VEGFR2 at 10 uM.
Assay [8] addresses RAC-alpha serine/threonine-protein kinase (Homo sapiens) (UniProt P31749). In words: Inhibition of AKT1 at 10 uM.
The target of assay [9] is T2, Aurora kinase A (Homo sapiens) (UniProt O14965).
T2 sequence (whole entry): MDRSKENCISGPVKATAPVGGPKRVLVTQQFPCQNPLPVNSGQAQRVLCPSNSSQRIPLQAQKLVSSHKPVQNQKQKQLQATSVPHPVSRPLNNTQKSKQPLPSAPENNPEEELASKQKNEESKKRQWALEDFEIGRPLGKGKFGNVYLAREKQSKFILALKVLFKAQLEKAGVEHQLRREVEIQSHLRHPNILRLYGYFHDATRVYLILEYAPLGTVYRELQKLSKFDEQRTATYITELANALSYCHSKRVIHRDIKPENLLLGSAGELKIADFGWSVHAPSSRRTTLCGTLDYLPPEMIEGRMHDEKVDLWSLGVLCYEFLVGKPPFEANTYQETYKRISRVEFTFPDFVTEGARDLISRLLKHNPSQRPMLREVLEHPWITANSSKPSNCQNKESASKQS
The assay is described as follows: Inhibition of aurora A at 10 uM.

Assay [10] addresses Aurora kinase B (Homo sapiens) (UniProt Q96GD4). In words: Inhibition of aurora B at 10 uM.
The target of assay [11] is Serine/threonine-protein kinase PLK1 (Homo sapiens) (UniProt P53350). In words: Inhibition of PLK1 at 10 uM.
Serine/threonine-protein kinase PLK1 (Homo sapiens), sequence (P53350 whole entry): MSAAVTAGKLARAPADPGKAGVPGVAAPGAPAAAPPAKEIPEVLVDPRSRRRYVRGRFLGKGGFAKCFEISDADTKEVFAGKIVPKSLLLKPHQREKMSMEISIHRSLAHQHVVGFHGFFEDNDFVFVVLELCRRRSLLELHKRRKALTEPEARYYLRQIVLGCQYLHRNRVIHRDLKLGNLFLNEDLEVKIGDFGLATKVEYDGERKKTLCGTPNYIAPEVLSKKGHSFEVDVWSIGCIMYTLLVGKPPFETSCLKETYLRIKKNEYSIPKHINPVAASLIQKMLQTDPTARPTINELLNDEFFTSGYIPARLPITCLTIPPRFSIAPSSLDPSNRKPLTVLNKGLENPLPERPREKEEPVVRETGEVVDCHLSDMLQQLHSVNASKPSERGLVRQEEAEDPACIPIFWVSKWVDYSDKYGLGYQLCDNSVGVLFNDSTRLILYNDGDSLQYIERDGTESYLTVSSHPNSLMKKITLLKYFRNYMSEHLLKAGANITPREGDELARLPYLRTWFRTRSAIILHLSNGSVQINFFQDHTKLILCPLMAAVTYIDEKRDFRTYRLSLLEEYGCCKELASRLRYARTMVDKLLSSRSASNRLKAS
The target in assay [12] is Receptor-type tyrosine-protein kinase FLT3 (Homo sapiens) (UniProt P36888). In words: Inhibition of FLT3 at 10 uM.
Receptor-type tyrosine-protein kinase FLT3 (Homo sapiens), sequence (P36888 whole entry): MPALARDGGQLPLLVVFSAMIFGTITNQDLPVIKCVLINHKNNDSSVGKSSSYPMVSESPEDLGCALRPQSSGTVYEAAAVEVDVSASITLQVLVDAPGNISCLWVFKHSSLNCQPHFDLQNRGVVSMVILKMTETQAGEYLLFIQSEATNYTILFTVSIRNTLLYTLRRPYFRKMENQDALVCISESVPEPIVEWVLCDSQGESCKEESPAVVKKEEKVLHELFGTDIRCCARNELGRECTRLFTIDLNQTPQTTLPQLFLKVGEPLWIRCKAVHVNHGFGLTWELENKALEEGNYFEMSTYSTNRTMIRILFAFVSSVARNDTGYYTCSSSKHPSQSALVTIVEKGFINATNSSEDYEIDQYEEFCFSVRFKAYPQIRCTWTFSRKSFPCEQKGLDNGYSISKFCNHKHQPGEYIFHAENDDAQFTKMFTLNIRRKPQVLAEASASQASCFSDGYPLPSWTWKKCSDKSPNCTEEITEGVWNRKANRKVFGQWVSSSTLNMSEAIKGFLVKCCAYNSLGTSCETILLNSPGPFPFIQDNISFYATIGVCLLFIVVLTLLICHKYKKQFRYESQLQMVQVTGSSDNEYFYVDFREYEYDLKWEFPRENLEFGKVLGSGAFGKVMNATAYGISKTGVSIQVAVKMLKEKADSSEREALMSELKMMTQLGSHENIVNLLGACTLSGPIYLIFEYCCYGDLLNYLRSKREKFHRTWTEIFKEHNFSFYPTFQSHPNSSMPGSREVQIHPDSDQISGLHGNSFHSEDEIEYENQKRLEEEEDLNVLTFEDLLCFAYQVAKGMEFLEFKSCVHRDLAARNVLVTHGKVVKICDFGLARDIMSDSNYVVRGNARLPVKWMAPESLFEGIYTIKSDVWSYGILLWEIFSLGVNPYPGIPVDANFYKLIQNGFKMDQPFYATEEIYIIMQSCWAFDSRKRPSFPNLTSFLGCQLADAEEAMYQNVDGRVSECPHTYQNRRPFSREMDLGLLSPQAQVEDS
For assay [13], the target named is Platelet-derived growth factor receptor beta (Homo sapiens) (UniProt P09619). The assay is described as follows: Inhibition of PDGFRbeta at 10 uM.
In assay [14] the target is 3-phosphoinositide-dependent protein kinase 1 (Homo sapiens) (UniProt O15530). In words: Inhibition of PDK1 at 10 uM.
3-phosphoinositide-dependent protein kinase 1 (Homo sapiens), sequence (O15530 whole entry, looked up): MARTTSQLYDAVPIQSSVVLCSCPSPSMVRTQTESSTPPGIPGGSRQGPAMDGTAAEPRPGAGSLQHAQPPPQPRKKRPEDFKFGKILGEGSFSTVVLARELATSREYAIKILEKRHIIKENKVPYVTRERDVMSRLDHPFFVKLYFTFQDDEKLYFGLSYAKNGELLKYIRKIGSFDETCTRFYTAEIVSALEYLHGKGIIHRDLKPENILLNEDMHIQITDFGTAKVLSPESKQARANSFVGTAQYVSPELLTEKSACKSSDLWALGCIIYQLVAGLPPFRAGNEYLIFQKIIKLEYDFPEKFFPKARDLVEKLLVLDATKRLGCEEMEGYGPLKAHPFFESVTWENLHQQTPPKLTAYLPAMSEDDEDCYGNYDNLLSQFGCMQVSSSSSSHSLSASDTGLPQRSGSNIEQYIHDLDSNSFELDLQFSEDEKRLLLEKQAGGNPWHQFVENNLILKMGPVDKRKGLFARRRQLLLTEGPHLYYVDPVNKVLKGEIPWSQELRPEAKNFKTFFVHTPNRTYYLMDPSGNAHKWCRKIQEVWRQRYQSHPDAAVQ
The subject of assay [15] is SF-268. The assay is described as follows: Antiproliferative activity against human SF268 cells at 100 uM after 48 hrs relative to control. It is filed as functional. As to conditions: SF-268, 48 h. The gist of the method: as §1

Aurora kinase B (Homo sapiens), sequence (Q96GD4 whole entry): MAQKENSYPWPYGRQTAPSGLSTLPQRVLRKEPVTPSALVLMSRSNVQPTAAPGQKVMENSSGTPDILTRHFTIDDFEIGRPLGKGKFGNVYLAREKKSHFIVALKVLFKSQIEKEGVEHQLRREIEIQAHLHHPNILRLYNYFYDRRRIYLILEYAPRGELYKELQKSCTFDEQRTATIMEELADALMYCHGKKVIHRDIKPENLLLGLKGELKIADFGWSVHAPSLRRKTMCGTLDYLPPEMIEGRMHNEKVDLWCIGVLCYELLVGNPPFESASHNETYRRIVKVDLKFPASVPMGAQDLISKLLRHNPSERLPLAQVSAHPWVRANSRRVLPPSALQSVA
RAC-alpha serine/threonine-protein kinase (Homo sapiens), sequence (P31749 whole entry): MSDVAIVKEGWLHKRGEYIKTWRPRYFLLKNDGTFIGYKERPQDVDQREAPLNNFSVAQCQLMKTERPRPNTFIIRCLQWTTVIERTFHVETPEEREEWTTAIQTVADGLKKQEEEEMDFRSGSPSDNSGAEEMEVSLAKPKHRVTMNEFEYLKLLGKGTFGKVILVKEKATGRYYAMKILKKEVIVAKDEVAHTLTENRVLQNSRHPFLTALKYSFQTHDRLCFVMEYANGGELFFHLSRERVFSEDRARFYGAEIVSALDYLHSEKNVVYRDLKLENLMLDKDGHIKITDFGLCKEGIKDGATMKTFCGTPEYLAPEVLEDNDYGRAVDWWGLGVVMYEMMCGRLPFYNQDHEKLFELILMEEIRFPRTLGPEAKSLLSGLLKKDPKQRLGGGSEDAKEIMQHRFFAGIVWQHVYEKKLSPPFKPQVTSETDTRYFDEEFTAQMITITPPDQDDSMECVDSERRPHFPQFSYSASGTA
Hepatocyte growth factor receptor (Homo sapiens), sequence (P08581 whole entry): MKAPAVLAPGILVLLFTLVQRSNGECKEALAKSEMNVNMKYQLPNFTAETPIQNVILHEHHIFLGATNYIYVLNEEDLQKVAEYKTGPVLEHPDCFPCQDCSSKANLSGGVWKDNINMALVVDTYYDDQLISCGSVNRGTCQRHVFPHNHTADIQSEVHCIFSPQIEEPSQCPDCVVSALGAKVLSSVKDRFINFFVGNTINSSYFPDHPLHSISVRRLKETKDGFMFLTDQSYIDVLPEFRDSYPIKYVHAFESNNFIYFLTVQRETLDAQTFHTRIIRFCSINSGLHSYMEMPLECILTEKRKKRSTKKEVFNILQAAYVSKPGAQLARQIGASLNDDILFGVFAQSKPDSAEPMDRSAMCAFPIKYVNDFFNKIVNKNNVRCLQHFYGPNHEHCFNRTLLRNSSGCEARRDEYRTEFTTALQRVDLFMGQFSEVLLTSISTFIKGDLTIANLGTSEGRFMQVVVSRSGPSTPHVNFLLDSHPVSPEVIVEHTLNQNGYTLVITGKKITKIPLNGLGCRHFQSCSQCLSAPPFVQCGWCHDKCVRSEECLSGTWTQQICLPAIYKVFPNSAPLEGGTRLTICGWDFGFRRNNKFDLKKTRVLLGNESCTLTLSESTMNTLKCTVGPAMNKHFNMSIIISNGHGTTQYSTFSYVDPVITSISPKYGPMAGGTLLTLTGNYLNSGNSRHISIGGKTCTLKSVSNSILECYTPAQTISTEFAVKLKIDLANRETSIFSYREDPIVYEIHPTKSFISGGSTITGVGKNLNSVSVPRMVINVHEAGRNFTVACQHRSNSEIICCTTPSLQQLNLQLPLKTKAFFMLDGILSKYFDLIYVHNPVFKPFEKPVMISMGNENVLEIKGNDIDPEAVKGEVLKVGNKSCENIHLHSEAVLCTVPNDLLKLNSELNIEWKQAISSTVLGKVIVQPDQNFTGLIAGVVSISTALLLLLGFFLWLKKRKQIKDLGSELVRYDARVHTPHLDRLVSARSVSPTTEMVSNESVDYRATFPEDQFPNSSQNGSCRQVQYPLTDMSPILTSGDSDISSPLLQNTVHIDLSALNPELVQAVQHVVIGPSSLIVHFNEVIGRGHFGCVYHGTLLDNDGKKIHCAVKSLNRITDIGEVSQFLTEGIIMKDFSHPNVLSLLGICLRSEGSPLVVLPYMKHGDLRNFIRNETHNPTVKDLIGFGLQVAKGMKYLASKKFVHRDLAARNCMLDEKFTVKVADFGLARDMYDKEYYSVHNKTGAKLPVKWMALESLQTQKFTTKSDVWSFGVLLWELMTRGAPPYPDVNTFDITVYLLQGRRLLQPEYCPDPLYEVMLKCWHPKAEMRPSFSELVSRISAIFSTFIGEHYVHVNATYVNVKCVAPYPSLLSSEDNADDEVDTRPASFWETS

In the case of `O=C1Cc2cnn(-c3ccc(C(F)(F)F)cc3)c2-c2ccccc2N1`, the results for the growth, % of control at 100 µM in assay [1] and in [2] were 52% and 28%, respectively. Also, the inhibition in assay [3], in assay [4], in assay [5], in assay [6], in assay [7] and in assay [8] was below 40% each time. Further, the inhibition in assay [9], in [10], in assay [11], in assay [12], in [13] and in [14] was below 40% throughout.
For the molecule `O=C1Cc2cnn(-c3ccc(F)cc3F)c2-c2ccccc2N1`, the growth, % of control at 100 µM in assay [1] came to 61%; in assay [2] it was 41%; in assay [15] it was 98%. Moreover, the inhibition in assay [3], in assay [4], in [5], in [6], in assay [7] and in [8] was below 40% in each case. Further, the inhibition in assay [9], in assay [10], in assay [11], in [12], in assay [13] and in assay [14] was below 40% in each case.
Turning to `Cc1ccc(-n2ncc3c2-c2ccccc2NC(=O)C3)cc1`, the growth, % of control at 100 µM in [1] was 57%; in [2], 29%; in assay [15], 95%. The inhibition in assay [3], in assay [4], in assay [5], in [6], in [7] and in [8] was below 40% throughout. In addition, the inhibition in assay [9], in assay [10], in assay [11], in [12], in assay [13] and in [14] was below 40% each time.
In the case of `O=C1Cc2cnn(-c3ccccc3)c2-c2ccccc2N1`, the values for the growth, % of control at 100 µM in assay [1], in assay [2] and in assay [15] were 55%, 33% and 90%, respectively. Besides, the inhibition in assay [3], in assay [4], in [5], in [6], in assay [7] and in assay [8] was below 40% in each case. Moreover, the inhibition in assay [9], in assay [10], in [11], in [12], in assay [13] and in assay [14] was below 40% each time.
As to `O=C1Cc2cnn(-c3ccccc3Cl)c2-c2ccccc2N1`, the growth, % of control at 100 µM in [1] was determined as 66%; in [2] it was 53%; in [15], 71%. Moreover, the inhibition in assay [3], in [4], in assay [5], in assay [6], in assay [7] and in assay [8] was below 40% each time. For the same molecule, the inhibition in assay [9], in assay [10], in [11], in assay [12], in assay [13] and in assay [14] was below 40% throughout.
Take `O=C1Cc2cnn(-c3cc(Cl)cc(Cl)c3)c2-c2ccccc2N1`: the values for the growth, % of control at 100 µM in assay [1], in assay [2] and in assay [15] were 40%, 21% and 62%, respectively. In addition, the inhibition in assay [3], in [4], in assay [5], in [6], in assay [7] and in [8] was below 40% throughout. For the same molecule, the inhibition in [9], in [10], in assay [11], in assay [12], in assay [13] and in assay [14] was below 40% throughout.
With `COc1ccc(-n2ncc3c2-c2ccccc2NC(=O)C3)cc1`, the growth, % of control at 100 µM was 60% in assay [1], 26% in assay [2] and 88% in [15]. For the same molecule, the inhibition in assay [3], in assay [4], in [5], in assay [6], in assay [7] and in assay [8] was below 40% each time. For the same molecule, the inhibition in assay [9], in [10], in [11], in assay [12], in [13] and in assay [14] was below 40% each time.
As for `O=C1Cc2cnn(-c3ccccc3Br)c2-c2ccccc2N1`, the growth, % of control at 100 µM in assay [1] was 69%; in assay [2], 44%; in assay [15] it was 87%. The inhibition in assay [3], in [4], in assay [5], in assay [6], in [7] and in assay [8] was below 40% in each case. In addition, the inhibition in [9], in assay [10], in [11], in assay [12], in assay [13] and in assay [14] was below 40% throughout.
For `CC(C)(C)c1ccc(-n2ncc3c2-c2ccccc2NC(=O)C3)cc1`, the growth, % of control at 100 µM in assay [1] amounted to 130%; in assay [2], 11%. Further, the inhibition in [3], in assay [4], in assay [5], in assay [6], in [7] and in assay [8] was below 40% in each case. The inhibition in assay [9], in assay [10], in assay [11], in [12], in assay [13] and in [14] was below 40% throughout.
As for `O=C1Cc2cnn(-c3ccc(Cl)cc3)c2-c2ccccc2N1`, the growth, % of control at 100 µM in assay [1] came to 54%; in [2], 41%; in assay [15] it was 80%. The inhibition in assay [3], in assay [4], in assay [5], in assay [6], in [7] and in assay [8] was below 40% throughout. Moreover, the inhibition in [9], in [10], in assay [11], in [13] and in assay [14] was below 40% throughout.
